Assay results as given in ChEMBL document CHEMBL2440064, “Synthesis and biological evaluation of 2-amino-5-aryl-3-benzylthiopyridine scaffold based potent c-Met inhibitors” (Bioorg Med Chem, 2013).
Active and inactive are the calls of the source. The rule behind the calls is not given here.

How the values were obtained:
Mus musculus = assay: Toxicity in mouse allografted with mouse NIH/3T3 cells assessed as decrease in body weight at 100 mg/kg, po qd administered for 2 weeks measured twice per week; assay type: organism-based, NIH3T3; parameters: dose 100 mg/kg, route oral; settings: in vivo, 336 h
Method in brief: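 Tumor fragments of 1 mm³ implanted s.c. in the right flank of nude mice with a trocar. Mice randomized once tumors reached 100–150 mm³. Oral dosing 7 days/week for 2 weeks; vehicle-only controls. Tumors measured twice weekly by microcaliper; body weight monitored.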

[1] = biological target: Hepatocyte growth factor receptor (Homo sapiens, UniProt P08581); assay: Inhibition of c-Met in gefitinib-resistant human HCC827 cells assessed as inhibition of AKT phosphorylation at 0.5 uM after 2 hrs by Western blotting analysis in presence of gefitinib; assay type: cell-based
Method in brief: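 Cells grown to exponential phase, treated with compound 2 h at 37°C, lysed in 1× SDS sample buffer, resolved on 10% SDS-PAGE and transferred to nitrocellulose for immunoblotting.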

SK-MEL-28 = assay: Antiproliferative activity against human SK-MEL-28 cells after 72 hrs; settings: SK-MEL-28, 72 h
[2] = Volume of distribution in rat at 2 mg/kg, iv and 10 mg/kg, po; assay type: ADME, organism-based; settings: in vivo
Method in brief: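 Rats given a single iv dose (2 mg/kg) or a single po dose (10 mg/kg).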

Chain of Hepatocyte growth factor receptor (P08581 whole entry): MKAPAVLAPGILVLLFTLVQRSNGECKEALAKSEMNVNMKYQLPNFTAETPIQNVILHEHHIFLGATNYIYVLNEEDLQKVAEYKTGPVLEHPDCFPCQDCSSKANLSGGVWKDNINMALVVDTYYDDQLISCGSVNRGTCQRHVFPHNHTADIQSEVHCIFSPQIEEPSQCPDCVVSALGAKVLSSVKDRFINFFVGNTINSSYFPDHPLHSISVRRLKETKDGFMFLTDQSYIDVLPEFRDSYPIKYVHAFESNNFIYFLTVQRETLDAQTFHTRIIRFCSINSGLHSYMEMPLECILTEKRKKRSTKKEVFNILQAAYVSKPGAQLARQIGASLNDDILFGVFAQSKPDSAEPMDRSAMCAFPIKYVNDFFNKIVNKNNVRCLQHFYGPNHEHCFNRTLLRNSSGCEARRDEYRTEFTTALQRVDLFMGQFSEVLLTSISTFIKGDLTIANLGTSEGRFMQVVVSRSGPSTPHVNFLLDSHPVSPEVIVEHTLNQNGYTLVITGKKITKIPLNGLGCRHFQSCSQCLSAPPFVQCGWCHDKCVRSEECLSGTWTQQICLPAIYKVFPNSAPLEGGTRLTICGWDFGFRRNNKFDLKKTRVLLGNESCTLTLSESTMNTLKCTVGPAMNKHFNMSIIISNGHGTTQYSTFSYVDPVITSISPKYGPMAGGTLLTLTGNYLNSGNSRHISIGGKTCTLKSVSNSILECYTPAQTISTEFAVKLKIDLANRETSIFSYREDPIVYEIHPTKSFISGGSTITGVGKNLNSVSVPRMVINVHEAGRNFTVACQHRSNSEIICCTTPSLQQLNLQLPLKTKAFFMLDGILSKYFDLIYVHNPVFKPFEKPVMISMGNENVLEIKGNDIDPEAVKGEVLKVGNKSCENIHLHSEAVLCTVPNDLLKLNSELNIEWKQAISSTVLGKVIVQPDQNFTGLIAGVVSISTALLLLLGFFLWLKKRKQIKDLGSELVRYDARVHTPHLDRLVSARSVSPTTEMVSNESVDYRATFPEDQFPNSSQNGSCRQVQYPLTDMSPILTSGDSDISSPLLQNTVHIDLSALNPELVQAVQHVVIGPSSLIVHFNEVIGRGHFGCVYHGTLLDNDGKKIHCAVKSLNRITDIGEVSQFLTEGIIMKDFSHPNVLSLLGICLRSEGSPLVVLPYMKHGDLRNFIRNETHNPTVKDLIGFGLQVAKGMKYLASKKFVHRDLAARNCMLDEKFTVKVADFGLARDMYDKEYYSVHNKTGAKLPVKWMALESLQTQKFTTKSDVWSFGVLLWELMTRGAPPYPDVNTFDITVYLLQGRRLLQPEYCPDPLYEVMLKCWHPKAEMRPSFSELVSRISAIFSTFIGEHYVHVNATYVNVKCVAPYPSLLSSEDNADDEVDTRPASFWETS

inhibition [1]: Active
IC50 (SK-MEL-28): 9.31 µM
Vd [2]: 20 L/kg
Structure (SMILES): C[C@@H](Sc1cc(-c2cnn(C3CCNCC3)c2)cnc1N)c1c(Cl)ccc(F)c1Cl
Activity (Mus musculus): Non-toxic
